Measurements from paper PMC9720839 (Cell reports, 2022).
“Also recorded” adds a separate entry of the source. {56-FAM} = 6-carboxyfluorescein label (IDT code)

Columns and labels:
[1] = molecular target: hP13 ZnF5-WWE1-WWE2 (wild type) (Homo sapiens, UniProt Q7Z2W4); assay: Differential scanning fluorimetry; assay type: binding; conditions: protein 8 μM, DSF
Outline: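 His-GB1-tagged human fragment (residues 507–699) expressed in E. coli Rosetta2, TEV-cleaved, purified by Ni2+, gel filtration and Q flow-through. TM from Boltzmann fit; ΔTM = TM with ligand minus without; two repeats.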

[2] = molecular target: T1, hP13 ZnF5-WWE1-WWE2 W611A mutant (Homo sapiens, UniProt Q7Z2W4, W611A); assay: Differential scanning fluorimetry; assay type: binding; conditions: protein 8 μM, DSF
WWE domain from RNF-146 = conditions: ref Wang et al., 2012; cited from earlier work
[3] = molecular target: mouse PARP13 (mP13) ZnF5-WWE1-WWE2 (residues 476-673) (mouse) (UniProt Q3UPF5); assay: SEC-MALS
hP13 ZnF5-WWE1-WWE2 = hP13 ZnF5-WWE1-WWE2 (Homo sapiens, UniProt Q7Z2W4); assay: FP RNA binding assay; conditions: FAM-labeled RNA 5 nM, 300 mM KCl
WWE domain of RNF-146 = assay: Fluorescence polarization; conditions: direct FP binding, probe 5 nM
[4] = molecular target: T1, hP13 ZnF5-WWE1-WWE2 W611A mutant; assay: Fluorescence polarization; conditions: direct FP binding, probe 5 nM
Outline: (§1)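 QuickChange point mutants of human fragment (residues 507–699), His-GB1 fusion, expressed in Rosetta2 (0.2 mM IPTG, 16°C, 18 h), TEV-cleaved, purified by Ni2+, gel filtration, Q flow-through. Quadratic 1:1 KD fit; ≥3 experiments, mean ± SD.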

[5] = molecular target: hP13 ZnF5-WWE1-WWE2 R682A mutant (Homo sapiens, UniProt Q7Z2W4, R682A); assay: Fluorescence polarization; assay type: binding; conditions: R682A versus wild-type hP13 ZnF5-WWE1-WWE2
Outline: as §1

[6] = molecular target: hP13 ZnF5-WWE1-WWE2 R577A mutant (Homo sapiens, UniProt Q7Z2W4, R577A); assay: Fluorescence polarization; assay type: binding; conditions: R577A versus wild-type hP13 ZnF5-WWE1-WWE2
Outline: as §1

T1 sequence (Q7Z2W4 507-699 W611A): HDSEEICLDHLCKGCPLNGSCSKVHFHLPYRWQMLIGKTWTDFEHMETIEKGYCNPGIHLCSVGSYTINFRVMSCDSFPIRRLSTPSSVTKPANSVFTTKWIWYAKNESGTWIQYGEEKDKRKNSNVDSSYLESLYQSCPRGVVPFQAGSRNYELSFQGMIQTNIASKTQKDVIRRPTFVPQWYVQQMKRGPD
hP13 ZnF5-WWE1-WWE2 (wild type), sequence (Q7Z2W4 507-699): as the sequence (Q7Z2W4 507-699 W611A) above, with A105W counted along it
hP13 ZnF5-WWE1-WWE2, sequence (Q7Z2W4 507-699): as the sequence (Q7Z2W4 507-699 W611A) above, with A105W counted along it
hP13 ZnF5-WWE1-WWE2 R682A mutant, sequence (Q7Z2W4 507-699 R682A): as the sequence (Q7Z2W4 507-699 W611A) above, with A105W, R176A counted along it
hP13 ZnF5-WWE1-WWE2 R577A mutant, sequence (Q7Z2W4 507-699 R577A): as the sequence (Q7Z2W4 507-699 W611A) above, with R71A, A105W counted along it

Molecule | change in thermal stability in presence of ligand (in words) [1] | change in thermal stability in presence of ligand (in words) [2] | binding (in words) (WWE domain from RNF-146) | further results
Nc1ncnc2c1ncn2[C@@H]1O[C@H](COP(=O)(O)OP(=O)(O)OP(=O)(O)O)[C@@H](O)[C@H]1O [ATP] | increase in the thermal stability | did not show an increase in thermal stability | – | –
Nc1ncnc2c1ncn2[C@@H]1O[C@H](COP(=O)(O)OP(=O)(O)OC[C@H]2OC(O)[C@H](O)[C@@H]2O)[C@@H](O)[C@H]1O (some centres unmarked) [ADPr, ADP-ribose] | increase in the thermal stability; also recorded: increased hP13 ZnF5-WWE1-WWE2 thermal stability | did not show an increase in thermal stability | do not bind | –
mouse PARP13 (mP13) ZnF5-WWE1-WWE2 (residues 476-673) (from UniProt Q3UPF5 476-673) (domain or fragment) | – | – | – | percent of the scattering mass in the dimer peak [3]: 4%; stoichiometry N [3]: 2
/56-FAM/rArArArCrArArArArArArArGrArCrGrArArArArA (AAACAAAAAAAGACGAAAAA; RNA, 5' {56-FAM}, backbone not given here) [RNA-FAM] | – | – | – | RNA binding (in words) (hP13 ZnF5-WWE1-WWE2): unable to bind
Nc1ncnc2c1ncn2[C@@H]1O[C@H](COP(=O)(O)O)[C@@H](O)[C@H]1O[C@@H]1O[C@H](COP(=O)(O)O)[C@@H](O)[C@H]1O [iso-ADPr] | increase in thermal stability in the presence of iso-ADPr, but to a lesser extent than seen with ADPr | – | capable of binding | –
γ-(6-Aminohexyl)-ATP-6-FAM [ATP-FAM] | – | – | – | binding to probe (in words) (WWE domain of RNF-146): no evidence of binding; also recorded: no indication of binding; binding to probe (in words) [4]: no evidence of binding; also recorded: no indication of binding; binding affinity, fold weaker than wild type [5]: 1.2 fold; binding affinity, fold weaker than wild type [6]: 1.1 fold
